From paper PMC7090343 (Heliyon, 2020)
In brackets after ≈: the same amount, converted by molar mass. Where two headings read alike, the source gives them in different places. Marks after values point to notes of the source that are not given here.

How the values were obtained:
[1] = In vitro antioxidation activity; conditions: DPPH assay, mean of three replicates; for EC50 (antioxidation activity), crude and partitioned extracts: Table 1 experiment
Procedure, shortened: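 Five concentrations of test compound or extract were prepared in DMSO. Each was mixed with 0.15 mM DPPH in methanol and held at 25 °C for 30 min, then A517 was read. Ascorbic acid served as reference standard. Antioxidation (%) = [(A control − A sample)/A control] × 100. EC50 came from linear and nonlinear regression of % activity against concentration. Triplicates were used.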

human tyrosinase = conditions: ref An et al., 2010, cited from earlier work

EC50 (antioxidation activity), crude and partitioned extracts [1] | EC50 (antioxidation activity), crude and partitioned extracts ([1]; listed as ascorbic acid) [µg/mL] | EC50 value of pooled fractions after SG60CC ([1]; nonlinear regression, Table 4 experiment) | SMILES | Type of inhibition of human tyrosinase (human tyrosinase; for L-DOPA) | Type of inhibition of human tyrosinase (human tyrosinase; for tyrosine)
89.82^a μg/mL | 89.8 (≈ 510 µM) | 71.5^a μg/mL | O=C1O[C@H]([C@@H](O)CO)C(O)=C1O [Ascorbic acid, ascorbic acid] |  | 
 |  |  | O=C(O)/C=C/c1ccc(O)cc1 [p-coumaric acid] | competitive | mixed type
